Results from different studies.
Protocols differ between the studies behind these lines.
Observed: metabolic stability
Species: human
Medium: liver microsomes

SMILES	concentration	pH	microsomal CLint
COc1cc2[nH]c(C)c(-c3ccc(N(C)C)nc3)c(=O)c2cc1Cl	1 µM	–	20 µL/min/mg
FC(F)(F)c1cccc(Nc2c(-c3ccccn3)nc3ccccn23)c1	3 µM	pH 7.4	59 µL/min/mg
CN1CCN(c2nc(-c3ccccn3)nc3ccccc23)CC1	–	–	< 1 µL/min/mg
Cn1cnc(-c2nc3ccccn3c2Nc2ccc(F)cc2)c1	3 µM	pH 7.4	17 µL/min/mg
NC(=O)c1cccc(-c2nc(N3CCC(c4ccccn4)C3)c3ccccc3n2)c1 (centres unmarked)	–	–	111 µL/min/mg
COc1cc2[nH]c(C)c(-c3ccc(N(C)C)cc3)c(=O)c2cc1Cl	1 µM	–	15 µL/min/mg
CCn1cc2c(N3CCC(c4ccccn4)C3)nc(-c3ccccn3)nc2n1 (centres unmarked)	–	–	< 1 µL/min/mg
CN(C)C(=O)c1ccc(-c2c(-c3ccccn3)nc3n2CCC3)cc1	3 µM	pH 7.4	< 3 µL/min/mg
O=S(=O)(c1ccc(-c2ccc3nccc(Nc4ccccc4)c3c2)cc1)N1CCOCC1	–	–	71.3 µL/min/mg
COc1cc2[nH]c(C)c(-c3ccco3)c(=O)c2cc1Cl	1 µM	–	59 µL/min/mg
COc1ccc(-c2nc3ccccn3c2N(C)c2ccc(F)cc2)nc1	3 µM	pH 7.4	93 µL/min/mg
O=S(=O)(c1ccc(-c2ccc3nccc(Nc4ccncc4)c3c2)cc1)N1CCOCC1	–	–	82.4 µL/min/mg
c1ccc(-c2nc(NCc3nccs3)c3ccccc3n2)nc1	–	–	36 µL/min/mg
COc1cc2[nH]c(C)c(-c3ccc(S(=O)(=O)N(C)C)cc3)c(=O)c2cc1Cl	1 µM	–	17 µL/min/mg
